Assay results taken from ChEMBL document CHEMBL4007420, “Structural Optimization and Pharmacological Evaluation of Inhibitors Targeting Dual-Specificity Tyrosine Phosphorylation-Regulated Kinases (DYRK) and CDC-like kinases (CLK) in Glioblastoma” (J Med Chem, 2017).
pEC50, pIC50: −log10 of the molar value. The source made the active and inactive calls. No cut-off for these calls is given here.

How the values were obtained:
[1] = tested on: A 172; assay: Antimigratory activity in human A172 cells assessed as velocity of migration at 1 uM measured up to 20 hrs by wound scratch assay (reference value: 2650 to 3123 micrometer/hr); format: functional
In short: (§1)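 Wound-healing migration assay: cell movement across the wound is measured as velocity (µm/h). Compounds were tested at 0, 1.0, 5.0 and 10.0 µM. Values are mean ± SEM of 3 independent experiments.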

[2] = target: T1, Dual specificity tyrosine-phosphorylation-regulated kinase 1A (Homo sapiens, UniProt Q13627); assay: Inhibition of DYRK1A in human U251 cell lysate assessed as EGF induced EGFR degradation at 2.5 uM by measuring basal EGFR half life in presence of cycloheximide by Western blot analysis (reference value: 25.6 +/- 7.6 min)
In short: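 U251 cells were pretreated with 2.5 µM compound or DMSO for 4 h, then given cycloheximide (30 µg/mL, 1 h). EGF (100 ng/mL) was added for 0–120 min. EGFR was detected by Western blot, normalized to β-actin and expressed as % of 0 min. Half-life came from non-linear regression, as mean ± SEM of 3 independent experiments.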

[3] = target: Mitogen-activated protein kinase 14 (Homo sapiens) (UniProt Q16539); assay: Stabilization of MAPK p38alpha in human U251 cell lysate at 10 uM preincubated for 1 hr followed by incubation at 40 to 70 degreeC for 3 mins by cellular thermal shift assay
Sequence of Mitogen-activated protein kinase 14 (Homo sapiens) (Q16539 whole entry): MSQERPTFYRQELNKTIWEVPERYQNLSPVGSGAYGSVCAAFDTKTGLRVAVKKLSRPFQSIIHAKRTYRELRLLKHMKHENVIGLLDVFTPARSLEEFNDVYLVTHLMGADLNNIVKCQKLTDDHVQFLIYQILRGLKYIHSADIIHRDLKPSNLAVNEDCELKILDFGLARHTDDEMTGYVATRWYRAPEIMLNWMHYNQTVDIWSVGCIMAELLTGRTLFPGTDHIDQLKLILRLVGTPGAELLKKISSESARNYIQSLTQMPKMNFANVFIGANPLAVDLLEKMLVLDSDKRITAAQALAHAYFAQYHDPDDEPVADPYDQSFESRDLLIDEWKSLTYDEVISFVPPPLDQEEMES

[4] = tested on: U-251; assay: Anticlonogenic activity against human U251 cells after 10 to 12 days by toluidine blue staining based assay; format: functional, cell-based
In short: (§2)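 Cells were exposed to compound for 10 days, then colonies were fixed, stained with Toluidine Blue and counted. […] Values are mean ± SEM of 3 independent experiments, each in duplicate, with one-way ANOVA and Dunnett's test against vehicle.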

[5] = target: T1, Dual specificity tyrosine-phosphorylation-regulated kinase 1A; assay: Binding affinity to DYRK1A in human U251 […] preincubated for 1 hr followed by incubation at 54 degreeC for 3 mins by isothermal dose-response fingerprint assay
In short: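 Isothermal dose-response fingerprint: intact U251 cells were treated for 1 h across 0–20 µM, then heated at 54 °C. The soluble fraction was extracted with aqueous buffer and DYRK1A was detected by Western blot. Results are mean ± SEM of 2 independent experiments.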

[6] = Cytotoxicity against patient-derived JK2 cells assessed as reduction in cell viability after 3 days by Alamar blue assay; format: functional, cell-based; settings: Homo sapiens, JK2, 72 h
In short: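 The patient-derived glioblastoma lines were grown as stem cells under defined conditions to keep the phenotype and genotype of the resected tumours. Viability after treatment was read with Alamar blue.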

[7] = target: T2, Dual specificity tyrosine-phosphorylation-regulated kinase 2 (Homo sapiens) (UniProt Q92630); assay: Stabilization of DYRK2 in human U251 cell lysate at 10 uM preincubated for 1 hr followed by incubation at 40 to 70 degreeC for 3 mins by cellular thermal shift assay
T2 sequence (whole entry): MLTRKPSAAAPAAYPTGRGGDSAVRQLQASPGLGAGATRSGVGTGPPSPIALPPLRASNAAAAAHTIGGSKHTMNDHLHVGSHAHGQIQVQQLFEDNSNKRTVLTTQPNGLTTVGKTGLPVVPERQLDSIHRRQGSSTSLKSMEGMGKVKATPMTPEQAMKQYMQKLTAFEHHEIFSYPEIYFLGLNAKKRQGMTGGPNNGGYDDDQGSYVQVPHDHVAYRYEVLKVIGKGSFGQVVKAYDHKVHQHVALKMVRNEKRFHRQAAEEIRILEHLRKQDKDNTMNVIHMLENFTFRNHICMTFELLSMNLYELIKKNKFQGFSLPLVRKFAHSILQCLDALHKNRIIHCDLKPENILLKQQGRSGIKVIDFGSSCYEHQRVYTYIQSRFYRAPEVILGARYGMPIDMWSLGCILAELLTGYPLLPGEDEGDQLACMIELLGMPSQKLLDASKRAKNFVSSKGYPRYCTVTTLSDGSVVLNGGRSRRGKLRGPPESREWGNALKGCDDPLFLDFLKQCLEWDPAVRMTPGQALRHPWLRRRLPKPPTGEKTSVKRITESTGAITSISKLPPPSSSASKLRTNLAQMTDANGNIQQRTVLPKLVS

[8] = tested on: U-251; assay: Cytotoxicity against human U251 cells assessed as reduction in cell viability after 3 days by Alamar blue assay; format: functional, cell-based; settings: U-251, 72 h
[9] = tested on: U-251; assay: Antiinvasive activity in human U251 cells assessed as velocity of invasion at 5 uM measured up to 20 hrs by matrigel assay (reference value: 1151 to 1710 micrometer/hr); format: functional
[10] = target: Dual specificity protein kinase CLK1 (Homo sapiens, UniProt P49759); assay: Stabilization of CLK1 in human U251 cell lysate at 10 uM preincubated for 1 hr followed by incubation at 40 to 70 degreeC for 3 mins by cellular thermal shift assay
Sequence of Dual specificity protein kinase CLK1 (P49759 whole entry, looked up): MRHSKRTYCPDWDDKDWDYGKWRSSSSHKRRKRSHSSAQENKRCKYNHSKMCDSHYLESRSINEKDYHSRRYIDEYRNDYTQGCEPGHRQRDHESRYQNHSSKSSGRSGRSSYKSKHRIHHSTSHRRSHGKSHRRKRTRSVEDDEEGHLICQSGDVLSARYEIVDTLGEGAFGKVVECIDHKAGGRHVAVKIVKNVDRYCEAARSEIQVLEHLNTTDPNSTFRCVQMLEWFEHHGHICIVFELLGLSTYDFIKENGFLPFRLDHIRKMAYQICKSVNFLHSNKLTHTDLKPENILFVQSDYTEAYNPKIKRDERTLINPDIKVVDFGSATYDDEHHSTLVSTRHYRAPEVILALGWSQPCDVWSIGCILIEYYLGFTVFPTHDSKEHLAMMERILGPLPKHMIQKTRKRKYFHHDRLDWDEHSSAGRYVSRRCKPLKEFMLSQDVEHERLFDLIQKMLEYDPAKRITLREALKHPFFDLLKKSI

[11] = tested on: RN1; assay: (§3) Anticlonogenic activity against patient-derived RN1 cells after 10 to 12 days by toluidine blue staining based assay; format: functional, cell-based; settings: Homo sapiens; in short: as §2
[12] = as §3; format: functional, cell-based, Homo sapiens; in short: as §2
[13] = Antimigratory activity in patient-derived RN1 cells assessed as velocity of migration at 10 uM measured up to 20 hrs by wound scratch assay (reference value: 937 to 1174 micrometer/hr); format: functional, Homo sapiens; in short: as §1

T1/2 [2]: 11.3 min | Activity [3]: inactive | pEC50 [4]: 6.74 | pIC50 [5]: 6.15 | Activity [7]: Active | Activity [10]: Active | pEC50 [12]: 6.10
SMILES: Nc1ccc(-c2cnc3[nH]cc(-c4ccc(O)cc4)c3c2)cc1
Activity [1]: 2828 um/hr | pEC50 [6]: 5.10 | pEC50 [8]: 5.34 to 5.80 | Activity [9]: 234 um/hr | Activity [11]: Dose-dependent effect | Activity [13]: 208 um/hr
